{"source": "paper PMC8891099", "about": "(Clinical Pharmacokinetics, 2021)", "key": {"[1]": {"tested_on": "patients with CKD and T2D", "assay": "FIDELIO-DKD phase III study, kidney outcome events", "assay_type": "in vivo, human", "details": "finerenone group, 504 of 2833 patients, median follow-up of 2.6 years"}, "[2]": {"tested_on": "patients with CKD and T2D", "assay": "Parametric time-to-event exposure-response", "assay_type": "in vivo", "details": "Homo sapiens, read-out: EC50 (half-maximal drug effect concentration)", "method_in_brief": "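Parametric time-to-event model (Weibull hazard) for the first composite kidney event, with exposure-response as an Emax function driven by central-compartment concentration. Input was individual concentration-time profiles from post-hoc PK estimates, actual dosing history and covariates; typical PK parameters were used for subjects lacking them. Delay and Hill coefficient were tested. Checked by visual predictive checks with observed dropout.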"}, "[3]": {"tested_on": "patients with CKD and T2D", "details": "corresponding to sustained eGFR decrease ≥ 57%, under finerenone treatment ref 3; cited from earlier work"}, "[4]": {"assay": "Population pharmacokinetic model of finerenone in FIDELIO-DKD", "assay_type": "in vivo, human", "method_in_brief": "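Nonlinear mixed-effects model of sparse plasma levels after oral 10 or 20 mg once daily. Sampling was a month-4 trough plus post-dose samples at any time on yearly visits. Structure: two compartments with equal volumes, transit-compartment absorption and first-order elimination, starting from a phase IIb model. Covariate search used single addition and forward inclusion at p 0.01 and backward deletion at p 0.001.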"}, "[5]": {"details": "covariate parameter, population PK model"}, "[6]": {"details": "inter-individual variability, population PK model"}, "[7]": {"details": "population PK model estimate, FIDELIO-DKD patients"}}, "data": [{"smiles": "CCOc1ncc(C)c2c1[C@H](c1ccc(C#N)cc1OC)C(C(N)=O)=C(C)N2", "note": "[finerenone]", "values": [{"measurement": "patients with a kidney event contributing to the composite endpoint", "setting": "[1]", "result": 17.8, "unit": "%"}, {"measurement": "EC50", "setting": "[2]", "result": 0.166, "unit": "ng/mL"}, {"measurement": "reduction of secondary endpoint doubling of serum creatinine", "setting": "[3]", "result": 32, "unit": "%"}, {"measurement": "Effect for Korean subjects on Vc/F", "setting": "[4]; [5]", "result": 1.29}, {"measurement": "Effect of body weight on Vc/F", "setting": "[4]; [5]", "result": 0.501}, {"measurement": "Absorption lag time", "setting": "[4]; fixed in population PK model", "result": "0.215 (fixed) h"}, {"measurement": "Ratio Vp/F and Vc/F", "setting": "[4]; fixed in population PK model", "result": "1 (fixed)"}, {"measurement": "Relative bioavailaility", "setting": "[4]; fixed in population PK model", "result": "1 (fixed)"}, {"measurement": "Covariance CL/F × Vc/F", "setting": "[4]; [6]", "result": 0.0442}, {"measurement": "ω^2 Vc/F", "setting": "[4]; [6]", "result": 0.104}, {"measurement": "dose linearity of pharmacokinetics", "setting": "[4]; over the investigated dose range (10 and 20 mg once daily)", "result": "dose linear"}, {"measurement": "Inter-individual variability of CL/F expressed as CV", "setting": "[4]; population PK model", "result": "^aShrinkage was 26.6%, variability expressed as CV: 31.8%"}, {"measurement": "Inter-individual variability of Vc/F expressed as CV", "setting": "[4]; population PK model", "result": "^bShrinkage was 47.8%, variability expressed as CV: 33.0%"}, {"measurement": "CL/F", "setting": "[4]; [7]", "result": 29.9, "unit": "L/h"}, {"measurement": "Q/F", "setting": "[4]; [7]", "result": 0.335, "unit": "L/h"}, {"measurement": "Vc/F", "setting": "[4]; [7]", "result": 113, "unit": "L"}, {"measurement": "Ka", "setting": "[4]; population PK model estimate, FIDELIO-DKD patients, oral 10 or 20 mg once daily", "result": 22.5, "unit": "h⁻¹"}, {"measurement": "σ^2", "setting": "[4]; residual error, population PK model", "result": 0.313}]}]}
